Assay results: paper PMC3152797 (Cancer chemotherapy and pharmacology, 2009)
Like-named read-outs stand apart in the source and are kept apart here.

Experiments:
[1] = background statement, no reference given; cited from earlier work
HEL cells = assay: Drug-drug effect on cell survival / cell death; assay type: cell-based, human; conditions: for Cell death: 48 h
HSC70 (HSPA8) = assay: HSC70; assay type: cell-based, human; conditions: HEL cells, Fig. 1b
Procedure, shortened: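 HEL human erythroleukemia cells were washed and resuspended in serum-free RPMI 1640 (1.2 × 10⁷ cells/200 μl). They were electroporated at 250 V and 250 μF (2-mm gap) with 200 nM HSPA1A/B siRNA, a two-mismatch control, or media only. Test compounds were added for the last 6 h of a 48-h incubation. Read-out was western blot with ECL detection, normalized to actin, at least triplicate.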

P-STAT3 = assay: Down-regulation of P-STAT3; assay type: cell-based; conditions: Homo sapiens, HEL, read-out: IC50 for P-STAT3 down-regulation

## C=CCNC1=C2C[C@@H](C)C[C@H](OC)[C@H](O)[C@@H](C)/C=C(\C)[C@H](OC(N)=O)[C@@H](OC)/C=C\C=C(/C)C(=O)NC(=CC1=O)C2=O [17-AAG, 17-allylamino-17-demethoxygeldanamycin]
[1]
  Solubility: poor solubility

## CO[C@H]1/C=C\C=C(/C)C(=O)NC2=CC(=O)C(NCCN(C)C)=C(C[C@@H](C)C[C@H](OC)[C@H](O)[C@@H](C)/C=C(\C)[C@@H]1OC(N)=O)C2=O [17-DMAG, 17-(dimethyl-aminoethylamino)-17-demethoxygeldanamycin]
HEL cells; 50% of the IC50, with HSP70 siRNA added
  Cell death: 50%
HEL cells; 50% of the IC50, without siRNA
  Cell death: ~ 10%
HSC70 (HSPA8)
  Effect on HSC70 (HSPA8) expression: affected by neither
P-STAT3; 6 h
  IC50: 450 nM
P-STAT3
  IC50: 157 nM

## control-siRNA: version of HSPA1 siRNA with two mismatches, 5′-CGACCGAGACAAGCGCAAG-3′, used as control (chemistry not given here)
HEL cells; HEL cells
  Effect on cell survival: no effect
